ChEMBL document CHEMBL1149130, “Synthesis and biological evaluation of novel chloroethylaminoanthraquinones with potent cytotoxic activity against cisplatin-resistant tumor cells” (J Med Chem, 2004)

How the values were obtained:
A2780 [1] = assay: Growth inhibition against A2780 cisplatin resistant wild-type ovarian cell lines; assay type: functional, cell-based; conditions: Homo sapiens
Method in brief: (§1)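 Cells in exponential growth (5 × 10⁴ cells/mL) were exposed to compound freshly dissolved in DMSO for 24 h at 37 °C. Drug medium was then replaced with fresh medium, followed by 3 days of growth. Viability was read by sulforhodamine B staining. IC50 is the concentration giving a 50% reduction in SRB colour formation.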

A2780 [2] = assay: Growth inhibition against A2780 wild-type ovarian cell lines; assay type: functional, cell-based; conditions: Homo sapiens; method in brief: as §1
CH1 [3] = assay: Growth inhibition against CH-1 wild-type ovarian cell lines; assay type: functional, cell-based; conditions: Homo sapiens; method in brief: as §1
SK-OV-3 [4] = assay: Growth inhibition against SKOV3 wild-type ovarian cell lines; assay type: functional, cell-based; conditions: Homo sapiens; method in brief: as §1
Homo sapiens = species: Homo sapiens; assay: Resistance factor (IC50 in the resistant cell line/IC50 in the parent cell line); assay type: functional
CH1 [5] = assay: Growth inhibition against CH-1 cisplatin resistant wild-type ovarian cell lines; assay type: functional, cell-based, Homo sapiens; method in brief: as §1
CH1 [6] = assay: Compound was evaluated for growth inhibition against CH1cisR wild-type ovarian cell lines; assay type: functional, cell-based; conditions: Homo sapiens
Method in brief: (§2)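 Cells kept as in earlier work; exponentially growing cultures (5 × 10⁴ cells/mL) given compound freshly dissolved in DMSO, 24 h at 37 °C. Drug medium then replaced with fresh medium, followed by 3 day growth. Viability by sulforhodamine B staining; IC50 taken as concentration giving 50% reduction in SRB colour formation.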

SK-OV-3 [7] = assay: Compound was evaluated for growth inhibition against SKOV3 wild-type ovarian cell lines; assay type: functional, cell-based; conditions: Homo sapiens; method in brief: as §2

| IC50 (SK-OV-3 [7]) [nM] | Molecule | IC50 (A2780 [1]) [nM] | IC50 (A2780 [2]) [nM] | IC50 (CH1 [3]) [nM] | IC50 (SK-OV-3 [4]) [nM] | RF (Homo sapiens) | IC50 (CH1 [5]; Homo sapiens, CH1) [nM] | RF (Homo sapiens; Homo sapiens) | IC50 (CH1 [6]) [nM] | IC50 (CH1 [5]; ch1) [nM] |
| --- | --- | --- | --- | --- | --- | --- | --- | --- | --- | --- |
| – | O=C1c2ccccc2C(=O)c2c(NCCCN(CCCl)CCCl)ccc(NCCCN(CCCl)CCCl)c21 | 52 | 31 | 30 | 190 | 3.7 | 110 | – | – | – |
| – | CN(CCO)CCNc1cccc2c1C(=O)c1ccccc1C2=O | 4200 | 3400 | 2900 | 13000 | 1 | 2800 | 1.2 | – | – |
| – | CN(CCCl)CCNc1ccc(NCCN(C)CCCl)c2c1C(=O)c1c(O)ccc(O)c1C2=O | 24 | 9 | 7 | 100 | 1.9 | 14 | 2.7 | – | – |
| – | O=C1c2c(O)ccc(O)c2C(=O)c2c(NCCN(CCCl)CCCl)ccc(NCCN(CCCl)CCCl)c21 | 170 | 120 | 54 | 1450 | 2 | 110 | 1.4 | – | – |
| 18000 | O=C1c2ccccc2C(=O)c2c(NCCN(CCO)CCO)ccc(NCCN(CCO)CCO)c21 | 3500 | 3300 | 3900 | – | 0.8 | – | 1.1 | 3300 | – |
| – | O=C1c2ccccc2C(=O)c2c(NCCCN(CCCl)CCCl)cccc21 | 640 | 410 | 185 | 1900 | 2.9 | 550 | 1.6 | – | – |
| – | CN(CCCl)CCNc1cccc2c1C(=O)c1ccccc1C2=O | 8000 | 4600 | 2500 | 13500 | 1.2 | 3100 | 1.7 | – | – |
| – | CN(CCO)CCCNc1cccc2c1C(=O)c1ccccc1C2=O | 3300 | 3100 | 2600 | 11500 | 1 | 2600 | 1.1 | – | – |
| – | CN(CCO)CCNc1ccc(NCCN(C)CCO)c2c1C(=O)c1ccccc1C2=O | 580 | 720 | 680 | 3300 | 1.2 | 800 | 0.8 | – | – |
| – | O=C1c2c(O)ccc(O)c2C(=O)c2c(NCCCN(CCO)CCO)ccc(NCCCN(CCO)CCO)c21 | 740 | 680 | 580 | 2450 | 1.3 | 780 | 1.1 | – | – |
| – | CN(CCCl)CCNc1ccc(NCCN(C)CCCl)c2c1C(=O)c1ccccc1C2=O | 355 | 135 | 110 | 770 | 1.3 | 145 | 2.6 | – | – |
| – | CN(C)CCNc1ccc(NCCN(CCO)CCO)c2c1C(=O)c1c(O)ccc(O)c1C2=O | 13 | 13 | 30 | 260 | 1.6 | 46 | 1 | – | – |
| – | CN(CCO)CCNc1ccc(NCCN(C)CCO)c2c1C(=O)c1c(O)ccc(O)c1C2=O | 4 | 4 | 8 | 11000 | 2.6 | 22 | – | – | – |
| 6700 | O=C1c2ccccc2C(=O)c2c(NCCCN(CCO)CCO)ccc(NCCCN(CCO)CCO)c21 | 3400 | 3500 | 2200 | – | 1.1 | – | 1 | 2400 | – |
| – | CN(CCCl)CCCNc1cccc2c1C(=O)c1ccccc1C2=O | 2700 | 2700 | 1440 | 10800 | 0.9 | 1300 | 1 | – | – |
| – | O=C1c2ccccc2C(=O)c2c(NCCN(CCCl)CCCl)ccc(NCCN(CCCl)CCCl)c21 | 96 | 51 | 78 | 860 | 1.2 | 92 | 1.9 | – | – |
| – | CN(C)CCNc1ccc(NCCN(CCCl)CCCl)c2c1C(=O)c1c(O)ccc(O)c1C2=O | 19 | 16 | 18 | 155 | 1 | 19 | 1.2 | – | – |
| – | CN(C)CCNc1ccc(NCCN(C)CCO)c2c1C(=O)c1c(O)ccc(O)c1C2=O | 5 | 5 | 24 | 300 | 1.9 | 45 | 1 | – | – |
| – | O=C1c2c(O)ccc(O)c2C(=O)c2c(NCCN(CCO)CCO)ccc(NCCN(CCO)CCO)c21 | 115 | 82 | 300 | 1500 | 1.2 | 370 | 1.4 | – | – |
| – | O=C1c2c(O)ccc(O)c2C(=O)c2c(NCCCN(CCCl)CCCl)ccc(NCCCN(CCCl)CCCl)c21 | 38 | 28 | 25 | 185 | – | 35 | 1.4 | – | – |
| – | O=C(O)CCCc1ccc(N(CCCl)CCCl)cc1 [CHLORAMBUCIL] | 52500 | – | 3300 | 35000 | 2.4 | 7900 | – | – | – |
| – | CISPLATIN | – | – | – | – | – | – | – | – | 650 |
